Measured values taken from ChEMBL document CHEMBL1629421, “Isochaihulactone analogues: synthesis and anti-proliferative activity of novel dibenzylbutyrolactones” (2010).

What was measured:
Format in all cases: functional
MDA-MB-231 [1] = assay: Growth inhibition of human MDA-MB-231 cells at 50 ug/ml after 24 hrs by MTT colorimetric assay; conditions: MDA-MB-231, 24 h, read-out: GI
In short: (§1)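 Cells kept in RPMI 1640 with 10% FBS, 1% L-glutamine and penicillin-streptomycin at 37 °C, 5% CO2, and harvested with trypsin-EDTA. Seeded at 4 × 10⁴ cells/well, grown 24 h, then exposed to compound for 24 h at 37 °C. Medium replaced with phenol red-free medium, MTT (2 mg/ml) added for 4 h, formazan dissolved in isopropanol, A492 read. Inhibition taken versus untreated control wells; mean ± SD of three independent experiments.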

MCF7 [2] = assay: Growth inhibition of human MCF7 cells at 25 ug/ml after 24 hrs by MTT colorimetric assay; conditions: MCF7, 24 h, read-out: GI; in short: as §1
MCF7 [3] = assay: Growth inhibition of human MCF7 cells at 50 ug/ml after 24 hrs by MTT colorimetric assay; conditions: MCF7, 24 h, read-out: GI; in short: as §1
MDA-MB-231 [4] = assay: Growth inhibition of human MDA-MB-231 cells at 25 ug/ml after 24 hrs by MTT colorimetric assay; conditions: MDA-MB-231, 24 h, read-out: GI; in short: as §1
T47D = assay: Growth inhibition of human T47D cells at 25 ug/ml after 24 hrs by MTT colorimetric assay; conditions: read-out: GI; in short: as §1

COc1cccc(C(O)[C@H]2C(=O)OC[C@@H]2Cc2ccc3c(c2)OCO3)c1 (mixture of isomers)
inhibition of growth at 50 µg/mL (MDA-MB-231 [1]): 41.9% | inhibition of growth at 25 µg/mL (MCF7 [2]): -3.8% | inhibition of growth at 50 µg/mL (MCF7 [3]): 12.2% | inhibition of growth at 25 µg/mL (MDA-MB-231 [4]): 14.5%

O=C1OC[C@H](Cc2ccc3c(c2)OCO3)[C@H]1[C@H](O)c1ccccc1Cl
inhibition of growth at 50 µg/mL (MDA-MB-231 [1]): 47.3% | inhibition of growth at 25 µg/mL (MCF7 [2]): 15.8% | inhibition of growth at 50 µg/mL (MCF7 [3]): 7.5% | inhibition of growth at 25 µg/mL (MDA-MB-231 [4]): 34.8% | inhibition of growth at 25 µg/mL (T47D): 50.2%

COc1cccc2c1C(=O)c1c(O)c3c(c(O)c1C2=O)C[C@@](O)(C(=O)CO)C[C@@H]3O[C@H]1C[C@H](N)[C@H](O)[C@H](C)O1 [DOXORUBICIN]
inhibition of growth at 50 µg/mL (MDA-MB-231 [1]): 48.8% | inhibition of growth at 25 µg/mL (MCF7 [2]): 54.6% | inhibition of growth at 50 µg/mL (MCF7 [3]): 31.8% | inhibition of growth at 25 µg/mL (MDA-MB-231 [4]): 57.9% | inhibition of growth at 25 µg/mL (T47D): 60%

COc1ccc(C(O)[C@H]2C(=O)OC[C@@H]2Cc2ccc3c(c2)OCO3)cc1 (mixture of isomers)
inhibition of growth at 50 µg/mL (MDA-MB-231 [1]): 48.8% | inhibition of growth at 25 µg/mL (MCF7 [2]): 42.7% | inhibition of growth at 50 µg/mL (MCF7 [3]): 22.4% | inhibition of growth at 25 µg/mL (MDA-MB-231 [4]): 10.1%

O=C1OC[C@H](Cc2ccc3c(c2)OCO3)[C@H]1[C@@H](O)c1ccccc1Cl
inhibition of growth at 50 µg/mL (MDA-MB-231 [1]): 26.4% | inhibition of growth at 25 µg/mL (MCF7 [2]): 8.5% | inhibition of growth at 50 µg/mL (MCF7 [3]): 31.9% | inhibition of growth at 25 µg/mL (MDA-MB-231 [4]): 19% | inhibition of growth at 25 µg/mL (T47D): 52.9%

O=C1OC[C@H](Cc2ccc3c(c2)OCO3)[C@H]1C(O)c1ccccc1[N+](=O)[O-] (mixture of isomers)
inhibition of growth at 50 µg/mL (MDA-MB-231 [1]): 35.1% | inhibition of growth at 25 µg/mL (MCF7 [2]): 21.9% | inhibition of growth at 50 µg/mL (MCF7 [3]): -0.2% | inhibition of growth at 25 µg/mL (MDA-MB-231 [4]): 7.9% | inhibition of growth at 25 µg/mL (T47D): 38.1%

O=C1OC[C@H](Cc2ccc3c(c2)OCO3)[C@H]1Cc1ccccc1
inhibition of growth at 50 µg/mL (MDA-MB-231 [1]): 36.2% | inhibition of growth at 25 µg/mL (MCF7 [2]): 17% | inhibition of growth at 50 µg/mL (MCF7 [3]): 46% | inhibition of growth at 25 µg/mL (MDA-MB-231 [4]): 26.2% | inhibition of growth at 25 µg/mL (T47D): 61.9%

CC/C(=C(\c1ccccc1)c1ccc(OCCN(C)C)cc1)c1ccccc1 [TAMOXIFEN]
inhibition of growth at 50 µg/mL (MDA-MB-231 [1]): 67.7% | inhibition of growth at 25 µg/mL (MCF7 [2]): 65.7% | inhibition of growth at 50 µg/mL (MCF7 [3]): 25% | inhibition of growth at 25 µg/mL (MDA-MB-231 [4]): 58.6% | inhibition of growth at 25 µg/mL (T47D): 67.8%

COc1cc(C(O)[C@H]2C(=O)OC[C@@H]2Cc2ccc3c(c2)OCO3)cc(OC)c1OC (mixture of isomers)
inhibition of growth at 50 µg/mL (MDA-MB-231 [1]): 10.2% | inhibition of growth at 25 µg/mL (MCF7 [2]): 5.2% | inhibition of growth at 50 µg/mL (MCF7 [3]): 37.7% | inhibition of growth at 25 µg/mL (MDA-MB-231 [4]): -1.9% | inhibition of growth at 25 µg/mL (T47D): 50.1%

O=C1OC[C@H](Cc2ccc3c(c2)OCO3)[C@H]1[C@H](O)c1ccc([N+](=O)[O-])cc1
inhibition of growth at 50 µg/mL (MDA-MB-231 [1]): 20.1% | inhibition of growth at 25 µg/mL (MCF7 [2]): 24.6% | inhibition of growth at 50 µg/mL (MCF7 [3]): 17.9% | inhibition of growth at 25 µg/mL (MDA-MB-231 [4]): 17.9%

O=C1OC[C@H](Cc2ccc3c(c2)OCO3)[C@H]1C(O)c1ccc([N+](=O)[O-])cc1 (mixture of isomers)
inhibition of growth at 50 µg/mL (MDA-MB-231 [1]): 29% | inhibition of growth at 25 µg/mL (MCF7 [2]): 7.2% | inhibition of growth at 50 µg/mL (MCF7 [3]): 38.8% | inhibition of growth at 25 µg/mL (MDA-MB-231 [4]): 22.5%
